Assay results from ChEMBL document CHEMBL1152927, “Diterpene glycosides from the seeds of Pharbitis nil” (J Nat Prod, 2009).

Legend:
Type in all cases: functional, cell-based
[1] = tested on: SK-OV-3; assay: Cytotoxicity against human SKOV3 cells by SRB assay
In short: (§1)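 Sulforhodamine B (SRB) assay against cultured human cancer cell lines, run at the Korea Research Institute of Chemical Technology. Cytotoxicity is reported as IC50 in µM.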

[2] = tested on: SK-MEL-2; assay: Cytotoxicity against human SK-MEL-2 cells by SRB assay; in short: as §1
[3] = tested on: A549; assay: Cytotoxicity against human A549 cells by SRB assay; in short: as §1
[4] = tested on: HCT-15; assay: Cytotoxicity against human HCT15 cells by SRB assay; in short: as §1

SMILES	IC50 [1]	IC50 [2]	IC50 [3]	IC50 [4]
C[C@@]12CCC[C@@](C)(C(=O)O)[C@H]1[C@H](O)[C@H](O)[C@@]13C[C@H](CC[C@@H]21)[C@@](O)(CO)C3	> 30 µM	> 30 µM	> 30 µM	> 30 µM
C=C1C[C@]23C[C@@H]1CC[C@H]2[C@]1(C)CCC[C@@](C)(C(=O)O[C@@H]2O[C@H](CO)[C@@H](O)[C@H](O)[C@H]2O)C1[C@@H]3C=O (stereo partly drawn) [PHARBOSIDE G]	> 30 µM	> 30 µM	> 30 µM	> 30 µM
C[C@]12CCC[C@@]3(C)C(=O)O[C@@H]([C@H](O)[C@@]45C[C@H](CC[C@@H]14)[C@](O)(CO)C5)[C@@H]23	> 30 µM	> 30 µM	> 30 µM	> 30 µM
C=C1C[C@]23C[C@@H]1CC[C@H]2[C@]1(C)CCC[C@@](C)(C(=O)O[C@@H]2O[C@H](CO)[C@@H](O)[C@H](O)[C@H]2O)[C@H]1C[C@@H]3O [PHARBOSIDE A]	> 30 µM	> 30 µM	> 30 µM	> 30 µM
C[C@@]12CCC[C@@](C)(C(=O)O)[C@H]1[C@H](O)[C@H](O)[C@@]13C[C@H](CC[C@@H]21)[C@](O)(CO[C@@H]1O[C@H](CO)[C@@H](O)[C@H](O)[C@H]1O)C3 [PHARBOSIDE E]	13.8 µM	15.2 µM	23.6 µM	22.1 µM
C[C@@]12CCC[C@@](C)(C(=O)O)[C@H]1[C@H](O)[C@H](O)[C@@]13C[C@H](CC[C@@H]21)[C@](O)(CO)C3	> 30 µM	> 30 µM	> 30 µM	> 30 µM
C=C1C[C@]23C[C@@H]1CC[C@H]2[C@]1(C)CCC[C@@](C)(C(=O)O[C@@H]2O[C@H](CO)[C@@H](O)[C@H](O)[C@H]2O)[C@H]1C[C@H]3O [PHARBOSIDE B]	> 30 µM	> 30 µM	> 30 µM	> 30 µM
C[C@@]12CCC[C@@](C)(C(=O)O[C@@H]3O[C@H](CO)[C@@H](O)[C@H](O)[C@H]3O)[C@H]1[C@H](O)[C@H](O)[C@@]13C[C@H](CC[C@@H]21)[C@](O)(CO)C3 [PHARBOSIDE D]	28.7 µM	14.3 µM	25.2 µM	17.2 µM
COC(=O)[C@]1(C)CCC[C@@]2(C)[C@@H]3CC[C@H]4C[C@]3(C[C@@]4(CO)O[C@@H]3O[C@H](CO)[C@@H](O)[C@H](O)[C@H]3O)[C@@H](O)[C@@H](O)[C@@H]21 [PHARBOSIDE C]	> 30 µM	> 30 µM	> 30 µM	> 30 µM
COc1cccc2c1C(=O)c1c(O)c3c(c(O)c1C2=O)C[C@@](O)(C(=O)CO)C[C@@H]3O[C@H]1C[C@H](N)[C@H](O)[C@H](C)O1 [DOXORUBICIN]	0.056 µM	0.117 µM		0.164 µM
C[C@@]12CCC[C@@](C)(C(=O)O)[C@H]1[C@H](O)[C@H](O)[C@@]13C[C@H](CC[C@@H]21)[C@](CO)(O[C@@H]1O[C@H](CO)[C@@H](O)[C@H](O)[C@H]1O)C3 [PHARBOSIDE F]	> 30 µM	> 30 µM	> 30 µM	> 30 µM
